Our source for the Activity and EC50 values is ChEMBL document CHEMBL1156534, “Hemopressin is an inverse agonist of CB1 cannabinoid receptors” (Proc Natl Acad Sci U S A, 2007).

The source made the active and inactive calls.

As usually defined, the EC50 is the concentration that produces a half-maximal response.

The target in assay [1] is Cannabinoid receptor 2 (Homo sapiens) (UniProt P34972). The experiment in a line: Antagonist activity at CB2 receptor expressed in HEK293 cells assessed as blockade of secreted alkaline phosphatase activity at 1 uM after 6 hrs relative to control. The assay is classed as functional, cell-based. In a few lines:
(§1)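 HEK-293 cells transfected with 5 μg pCRE-SeAP plus 1 μg Flag-tagged CB₁ or CB₂ receptor, 30,000 cells/well, serum-starved 16–18 h. Stimulated 6 h in serum-free medium with 10 μM forskolin and 100 nM agonist, without or with 1 μM test peptide. Supernatant diluted in pH 7.2 buffer, heated 65°C 20 min, then CSPD chemiluminescence read. Mean ± SEM, n = 6.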

The target of assay [2] is Cannabinoid receptor 1 (Homo sapiens) (UniProt P21554). The experiment in a line: Antagonist activity at CB1 receptor expressed in HEK293 cells assessed as blockade of secreted alkaline phosphatase activity at 1 uM after 6 hrs relative to control. The format is functional, cell-based. Put shortly:
as §1

Assay [3] has as its target Cannabinoid receptor 1 (Rattus norvegicus) (UniProt P20272). The experiment in a line: Antagonist activity at Long-Evans rat striatal membrane CB1 receptor assessed as blockade of Hu210-induced increase in GTPgammaS binding. The assay is classed as functional. In a few lines: (§2)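 Membranes (10 μg) came from striatum (CB1) or spleen (CB2). They were tested in GTPγS-binding or adenylyl cyclase assays with Hu-210 and test ligand (0–1 μM), or with Hu-210 curves with or without 10 μM peptide; a 1 μM single-point combination was also used. Mean ± SE of triplicates.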
In general terms: GTPγS resists hydrolysis and so accumulates on activated G proteins.

In a further assay the target is Cannabinoid receptor 1 (Rattus norvegicus, UniProt P20272). The experiment in a line: Displacement of [3H]SR141716 from Long-Evans rat striatal membrane CB1 receptor. (Displacement assays read how much labelled ligand stays bound in the presence of the test substance.)
Assay [4] has as its system Rattus norvegicus. The experiment in a line: Antihyperalgesic effects in Wistar rat assessed as reduction of carrageenan-induced paw pressure at 5 ug/kg, intrathecal after 3 hrs. The format is functional, organism-based. In a few lines:
(§3)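 Male Wistar rats (200 g) received carrageenan 200 μg/paw intraplantar in saline into the right hind paw. Peptide was given at the same time: intraplantar 10 μg/paw, intrathecal 0.5 or 5 μg/kg, or oral 50 or 100 μg/kg; saline-treated rats served as controls. Paw-pressure withdrawal threshold (force ramp 16 g/s) was read at 0 and 3 h. n = 6–8.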
For orientation: Carrageenan injected into the paw causes an acute inflammation.

For assay [5], the target named is Cannabinoid receptor 1 (Homo sapiens) (UniProt P21554). The experiment in a line: Antagonist activity at CB1 receptor expressed in SKNSH cells assessed as blockade of Hu210-induced increase in antibody recognition at 100 nM by ELISA relative to control. The assay is classed as functional, cell-based. More on the design: scale not given: the % may be the effect or the level left.

The target of assay [6] is Beta-2 adrenergic receptor (Homo sapiens) (UniProt P07550). The experiment in a line: Antagonist activity at beta2 adrenergic receptor expressed in HEK293 cells assessed as blockade of […] in secreted alkaline phosphatase activity at 1 uM after 6 hrs relative to control. The assay is classed as functional, cell-based. Put shortly:
(§4)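 HEK-293 cells transiently co-transfected with pCRE-SeAP and a Flag-tagged receptor, 30,000 cells/well on poly-L-lysine. They were serum-starved 16–18 h, then exposed 6 h in serum-free medium to 10 μM forskolin (omitted for β2) plus the receptor agonist (100 nM), with or without peptide (1 μM). Heat-treated supernatant SeAP was read by CSPD chemiluminescence. Mean ± SEM, n = 6.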

Assay [7] addresses Delta-type opioid receptor (Homo sapiens) (UniProt P41143). The experiment in a line: Antagonist activity at delta opioid receptor expressed in HEK293 cells assessed as blockade of secreted alkaline phosphatase activity at 1 uM after 6 hrs relative to control. The format is functional, cell-based. In a few lines:
as §4

For assay [8], the target named is Cannabinoid receptor 1 (Homo sapiens) (UniProt P21554). The experiment in a line: Antagonist activity at flag tagged recombinant CB1 receptor expressed in HEK293 cells assessed as blockade of Hu210-induced increase in phospho ERK1/2 level. The format is functional, cell-based. Put shortly:
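HEK-293 cells expressing Flag-tagged CB1 (2 × 10⁶ cells/well) were stimulated for 5 min with 100 nM Hu-210, with or without 10 μM antagonist. Phospho-ERK1/2 was quantified relative to untreated cells (100%). Mean ± SE of triplicate experiments.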

Assay [9] addresses Mu-type opioid receptor (Homo sapiens) (UniProt P35372). The experiment in a line: Antagonist activity at mu opioid receptor expressed in SKNSH cells assessed as blockade of DAMGO-induced increase in antibody recognition at 100 nM by ELISA relative to control. The format is functional, cell-based. The arrangement: scale not given: the % may be the effect or the level left.
Assay [10] deals with Delta-type opioid receptor (Homo sapiens) (UniProt P41143). The experiment in a line: Antagonist activity at delta opioid receptor expressed in HEK293 cells assessed as blockade of deltorphin 2-mediated decrease in secreted alkaline phosphatase activity at 1 uM after 6 hrs relative to control. The format is functional, cell-based. In a few lines: as §4
Assay [11] addresses Cannabinoid receptor 2 (Homo sapiens) (UniProt P34972). The experiment in a line: Antagonist activity at CB2 receptor expressed in SKNSH cells at 100 nM by ELISA relative to control. The format is functional, cell-based. The arrangement: scale not given: the % may be the effect or the level left.
The target of assay [12] is Beta-2 adrenergic receptor (Homo sapiens) (UniProt P07550). The experiment in a line: Antagonist activity at beta2 adrenergic receptor expressed in SKNSH cells at 100 nM by ELISA relative to control. More on the design: scale not given: the % may be the effect or the level left. The assay is classed as functional, cell-based.
Assay [13] addresses Cannabinoid receptor 2 (Homo sapiens) (UniProt P34972). The experiment in a line: Antagonist activity at CB2 receptor expressed in SKNSH cells assessed as blockade of Hu210-induced increase in antibody recognition at 100 nM by ELISA relative to control. The format is functional, cell-based. More on the design: scale not given: the % may be the effect or the level left.
In assay [14] the test system is Rattus norvegicus. The experiment in a line: Antihyperalgesic effects in Wistar rat assessed as reduction of carrageenan-induced paw pressure at 0.5 ug/kg, intrathecal after 3 hrs. The format is functional, organism-based. Put shortly:
as §3

Assay [15] addresses T1, Cannabinoid receptor 2 (Rattus norvegicus) (UniProt Q9QZN9).
T1 sequence (whole entry): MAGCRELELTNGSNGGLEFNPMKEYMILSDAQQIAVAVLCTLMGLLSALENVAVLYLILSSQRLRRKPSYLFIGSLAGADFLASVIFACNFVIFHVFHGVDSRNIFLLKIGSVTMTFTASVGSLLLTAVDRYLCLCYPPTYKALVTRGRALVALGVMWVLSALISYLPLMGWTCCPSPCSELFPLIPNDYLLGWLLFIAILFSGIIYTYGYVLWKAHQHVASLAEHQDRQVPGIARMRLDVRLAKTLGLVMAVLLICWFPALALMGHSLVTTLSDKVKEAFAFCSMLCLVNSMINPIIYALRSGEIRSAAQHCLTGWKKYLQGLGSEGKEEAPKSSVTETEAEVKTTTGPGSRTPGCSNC
The experiment in a line: Antagonist activity at Long-Evans rat spleen CB2 receptor assessed as blockade of Hu210-induced increase in GTPgammaS binding. The assay is classed as functional, tissue-based. In a few lines:
as §2

The target in assay [16] is Cannabinoid receptor 1 (Homo sapiens) (UniProt P21554). The experiment in a line: Antagonist activity at CB1 receptor expressed in Neuro 2A cells assessed as blockade of Hu210-mediated increase in number of neurite outgrowth at 10 uM after 16 hrs. The assay is classed as functional, cell-based. Put shortly:
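Neuro 2A cells transfected with Flag-tagged CB1 or CB2 were exposed 16 h in 0.1% FBS medium to 100 nM Hu-210 with or without 10 μM peptide. The percentage of cells extending neurites was scored and normalized to untreated cells (100%). Mean ± SE of triplicate experiments.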

For assay [17] the target is unchanged. The experiment in a line: Antagonist activity at CB1 receptor expressed in HEK293 cells assessed as blockade of Hu210-mediated decrease in secreted alkaline phosphatase activity at 1 uM after 6 hrs relative to control. The format is functional, cell-based. Put shortly: as §4

Cannabinoid receptor 2 (Homo sapiens), sequence (P34972 whole entry): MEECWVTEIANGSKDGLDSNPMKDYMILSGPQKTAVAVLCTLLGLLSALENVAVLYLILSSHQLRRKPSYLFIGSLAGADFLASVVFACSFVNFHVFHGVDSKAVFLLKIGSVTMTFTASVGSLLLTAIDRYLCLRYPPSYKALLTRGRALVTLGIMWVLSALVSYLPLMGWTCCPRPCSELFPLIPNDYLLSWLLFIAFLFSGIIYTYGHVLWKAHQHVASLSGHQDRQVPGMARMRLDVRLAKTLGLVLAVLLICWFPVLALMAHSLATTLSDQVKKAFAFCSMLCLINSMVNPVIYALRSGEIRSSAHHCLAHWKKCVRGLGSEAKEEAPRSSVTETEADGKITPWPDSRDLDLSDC
Cannabinoid receptor 1 (Homo sapiens), sequence (P21554 whole entry): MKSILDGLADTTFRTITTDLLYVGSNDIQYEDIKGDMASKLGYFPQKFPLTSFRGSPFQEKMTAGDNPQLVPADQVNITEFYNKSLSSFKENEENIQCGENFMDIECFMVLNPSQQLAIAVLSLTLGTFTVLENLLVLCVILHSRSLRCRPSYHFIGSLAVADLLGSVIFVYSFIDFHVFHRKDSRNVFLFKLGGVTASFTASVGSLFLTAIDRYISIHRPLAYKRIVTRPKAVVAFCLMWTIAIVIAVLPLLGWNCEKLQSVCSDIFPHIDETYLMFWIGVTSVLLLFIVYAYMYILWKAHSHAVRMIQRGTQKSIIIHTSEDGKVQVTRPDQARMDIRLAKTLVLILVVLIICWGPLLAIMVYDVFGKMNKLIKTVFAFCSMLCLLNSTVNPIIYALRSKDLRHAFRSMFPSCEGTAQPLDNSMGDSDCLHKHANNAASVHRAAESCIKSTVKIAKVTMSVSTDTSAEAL
Delta-type opioid receptor (Homo sapiens), sequence (P41143 whole entry): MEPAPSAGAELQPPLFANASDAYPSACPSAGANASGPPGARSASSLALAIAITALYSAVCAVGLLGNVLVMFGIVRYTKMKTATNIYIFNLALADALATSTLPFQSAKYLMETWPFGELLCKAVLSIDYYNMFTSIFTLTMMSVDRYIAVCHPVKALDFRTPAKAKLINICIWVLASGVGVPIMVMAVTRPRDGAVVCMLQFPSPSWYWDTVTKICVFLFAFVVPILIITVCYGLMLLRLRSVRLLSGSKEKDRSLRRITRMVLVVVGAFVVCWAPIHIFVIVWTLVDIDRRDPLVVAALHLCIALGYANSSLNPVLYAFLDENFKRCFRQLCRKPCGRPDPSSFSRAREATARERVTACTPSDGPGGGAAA
Beta-2 adrenergic receptor (Homo sapiens), sequence (P07550 whole entry, looked up): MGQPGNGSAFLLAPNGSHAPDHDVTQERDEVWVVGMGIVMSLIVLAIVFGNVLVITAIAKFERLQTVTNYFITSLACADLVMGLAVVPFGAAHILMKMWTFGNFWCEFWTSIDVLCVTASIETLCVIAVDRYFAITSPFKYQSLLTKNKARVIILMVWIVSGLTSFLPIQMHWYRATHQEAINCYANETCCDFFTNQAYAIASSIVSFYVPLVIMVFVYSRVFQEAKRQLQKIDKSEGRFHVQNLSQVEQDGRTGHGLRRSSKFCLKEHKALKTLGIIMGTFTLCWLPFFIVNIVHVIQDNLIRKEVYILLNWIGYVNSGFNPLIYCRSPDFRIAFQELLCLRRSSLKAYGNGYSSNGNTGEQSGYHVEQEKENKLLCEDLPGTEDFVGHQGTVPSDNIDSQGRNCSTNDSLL
Mu-type opioid receptor (Homo sapiens), sequence (P35372 whole entry): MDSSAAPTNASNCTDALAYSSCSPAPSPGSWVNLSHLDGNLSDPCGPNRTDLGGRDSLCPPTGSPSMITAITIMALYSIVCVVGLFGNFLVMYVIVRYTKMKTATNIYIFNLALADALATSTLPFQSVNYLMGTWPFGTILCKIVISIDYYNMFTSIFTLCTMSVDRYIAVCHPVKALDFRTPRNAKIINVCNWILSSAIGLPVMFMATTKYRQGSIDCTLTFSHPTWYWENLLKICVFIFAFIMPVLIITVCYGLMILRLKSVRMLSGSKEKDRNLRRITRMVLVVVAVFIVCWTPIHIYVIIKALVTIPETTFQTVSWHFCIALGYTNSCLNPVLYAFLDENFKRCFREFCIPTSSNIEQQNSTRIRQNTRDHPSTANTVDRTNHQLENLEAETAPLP
Cannabinoid receptor 1 (Rattus norvegicus), sequence (P20272 whole entry): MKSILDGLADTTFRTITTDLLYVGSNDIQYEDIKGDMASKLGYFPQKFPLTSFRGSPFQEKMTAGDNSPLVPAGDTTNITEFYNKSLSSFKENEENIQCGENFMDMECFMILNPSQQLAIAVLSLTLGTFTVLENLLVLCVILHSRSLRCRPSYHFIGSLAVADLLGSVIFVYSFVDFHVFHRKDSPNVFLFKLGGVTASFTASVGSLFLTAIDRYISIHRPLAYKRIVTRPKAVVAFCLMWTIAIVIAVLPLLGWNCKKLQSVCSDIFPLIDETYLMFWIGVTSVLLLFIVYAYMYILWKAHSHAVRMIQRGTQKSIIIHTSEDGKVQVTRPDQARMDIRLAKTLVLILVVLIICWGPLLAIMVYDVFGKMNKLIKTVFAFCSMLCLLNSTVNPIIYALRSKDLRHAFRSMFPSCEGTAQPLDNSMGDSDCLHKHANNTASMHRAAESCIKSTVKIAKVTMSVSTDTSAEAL
Cannabinoid receptor 1, sequence (P20272 whole entry): as above

As to `CC(C)C[C@H](NC(=O)[C@H](Cc1ccccc1)NC(=O)[C@H](CCCCN)NC(=O)[C@H](Cc1ccccc1)NC(=O)[C@H](CC(N)=O)NC(=O)[C@@H](NC(=O)[C@@H]1CCCN1)C(C)C)C(=O)N[C@@H](CO)C(=O)N[C@@H](Cc1cnc[nH]1)C(=O)O` [HEMOPRESSIN], the Activity in [1] came out at 0.94; in [2] it was 1.15; in assay [5], 102%; in [6], 1.24; in [7], 0.9; in assay [9], 141%. Also, the Activity in [10] was 0.59; in assay [11], 103%; in assay [12], 104%; in assay [13] it was 108%; in [17] it was 1.07. For the same molecule, the outcome (in assay [3]; in the assay on Rattus norvegicus [4]; in assay [8]; in the assay with Rattus norvegicus [14]; in assay [16]) was Active. The molecule further returned an EC50 at Cannabinoid receptor 1 of 0.35 nM. Further, the outcome in [15] was inactive.
